From ChEMBL document CHEMBL1123657, “Anthrapyrazole anticancer agents. Synthesis and structure-activity relationships against murine leukemias” (J Med Chem, 1987)

What was measured:
L1210 [1] = assay: Compound was tested in vitro against murine L1210 leukemia; IA means inactive.; assay type: functional, cell-based, Mus musculus
P388 [2] = assay: Activity against P388 leukemia cells in mice, by intraperitoneal dosing and net log tumor cell kill was reported; assay type: functional, Mus musculus
P388 [3] = assay: Inhibition of P388 leukemia cells in mice, measured as percent treated to the control values with the number of 30 day survivors; assay type: functional, Mus musculus
Summary of the method: (§1)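 P388 leukemia implanted ip in mice; drug given ip on days 1 and 5 (ip/ip; D1,5), dosed in mg/kg per injection. Read-out is treated/control (T/C, %) with cures counted, reported at the optimal dose.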

P388 [4] = assay: Optimal dose per injection in mg/kg required to inhibit growth of P388 leukemia cells in mice; assay type: functional, Mus musculus; summary of the method: as §1
B16 [5] = assay: Optimal dose per injection in mg/kg required to inhibit growth of murine B-16 melanoma in vivo; assay type: functional, Mus musculus
Summary of the method: (§2)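 Murine B-16 melanoma in vivo: tumor implanted ip, compound given ip on days 1–9 (ip/ip; D1–9), dosed as mg/kg per injection. Activity expressed as T/C (%) plus number of cures, taken at the optimal dose.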

B16 [6] = assay: Tested for activity against murine B-16 melanoma in mice and percent treated to the control values with the number of 60 day survivors; assay type: functional, Mus musculus; summary of the method: as §2
L1210 [7] = assay: Tested in vitro against murine L1210 leukemia.; assay type: functional, cell-based; conditions: Mus musculus

Row | SMILES | IC50 (L1210 [1]) | Activity (P388 [2]) | T/C (P388 [3]) | Dose (P388 [4]) | Optimal dose (B16 [5]) | T/C (B16 [6]) | IC50 (L1210 [7])
1 | CCN(CC)CCn1nc2c3c(c(NCCN(C)C(=O)OCc4ccccc4)ccc31)C(=O)c1c(O)ccc(O)c1-2 | Not Active | – | – | – | – | – | –
2 | O=C(O)CCNc1ccc2c3c(nn2CCO)-c2ccccc2C(=O)c13 | Not Active | -1.6 | 98% | 25 mg/kg | – | – | –
3 | CN(CCNc1ccc2c3c(nn2CCNCCO)-c2c(O)ccc(O)c2C(=O)c13)C(=O)OCc1ccccc1 | Not Active | – | – | – | – | – | –
4 | CCN(CC)CCn1nc2c3c(c(NCCC(=O)O)ccc31)C(=O)c1ccccc1-2 | Not Active | -1.3 | 117% | 12.5 mg/kg | – | – | –
5 | Cl.NCCCNc1ccc2c3c(nn2CCNCCO)-c2c(O)ccc(O)c2C(=O)c13 | – | >6.5 | 294% | 45 mg/kg | 8 mg/kg | 338% | 0.96 µM
6 | Cl.NCCCCCNc1ccc2c3c(nn2CCNCCO)-c2c(O)ccc(O)c2C(=O)c13 | Not Active | 1.5 | 150% | 100 mg/kg | – | – | –
7 | Cl.O=C1c2ccccc2-c2nn(CCNCCO)c3ccc(NCCO)c1c23 | – | 0.1 | 139% | 25 mg/kg | – | – | 0.75 µM
8 | CCN(CC)CCCNc1ccc2c3c(nn2CCO)-c2ccccc2C(=O)c13.Cl | Not Active | -1.5 | 104% | 200 mg/kg | – | – | –
9 | Cl.O=C1c2c(O)ccc(O)c2-c2nn(CCO)c3ccc(NCCN4CCOCC4)c1c23 | – | -1.2 | 122% | 400 mg/kg | – | – | 1.1 µM
10 | CCN(CC)CCCCNc1ccc2c3c(nn2CCO)-c2ccccc2C(=O)c13.Cl | Not Active | -1.3 | 115% | 300 mg/kg | – | – | –
11 | CCN(CC)CC(O)Cn1nc2c3c(c(NCCNCCO)ccc31)C(=O)c1c(O)ccc(O)c1-2.Cl (configuration not stated) | – | 5.3 | 223% | 12.5 mg/kg | – | – | 0.84 µM
12 | Cl.NCCCNCCCCNCCCNc1ccc2c3c(nn2CCNCCO)-c2c(O)ccc(O)c2C(=O)c13 | Not Active | 0.6 | 145% | 12.5 mg/kg | – | – | –
13 | Cl.O=C1c2c(O)ccc(O)c2-c2nn(CCO)c3ccc(NCCNCCO)c1c23 | – | 6.8 | 271% | 200 mg/kg | 80 mg/kg | 246% | 0.78 µM
14 | Cl.O=C1c2c(O)ccc(O)c2-c2nn(CCNCCO)c3ccc(NCCN(CCO)CCO)c1c23 | – | >6.6 | 277% | 200 mg/kg | 25 mg/kg | 342% | 0.43 µM
15 | CN1CCN(c2ccc3c4c(nn3CCNCCO)-c3c(O)ccc(O)c3C(=O)c24)CC1.Cl | – | 3.8 | 192% | 12.5 mg/kg | – | – | 0.43 µM
16 | Cl.O=C1c2c(O)ccc(O)c2-c2nn(CCNCCO)c3ccc(NCCN4CCOCC4)c1c23 | – | 2.9 | 177% | 50 mg/kg | – | – | 0.65 µM
17 | Cl.O=C1c2c(O)ccc(O)c2-c2nn(CCCNCCO)c3ccc(NCCNCCO)c1c23 | Not Active | >7 | 275% | 100 mg/kg | – | – | –
18 | CCN(CC)CCNc1ccc2c3c(nn2C)-c2ccccc2C(=O)c13.Cl | – | -1.5 | 98% | 400 mg/kg | – | – | 0.67 µM

Row | SMILES | IC50 (L1210 [1]) | Activity (P388 [2]) | T/C (P388 [3]) | Dose (P388 [4]) | Optimal dose (B16 [5]) | T/C (B16 [6]) | IC50 (L1210 [7])
19 | CSCCn1nc2c3c(c(NCCNCCO)ccc31)C(=O)c1c(O)ccc(O)c1-2.Cl | Not Active | 0.3 | 140% | 6.25 mg/kg | – | – | –
20 | CN(C)CCNCCNc1ccc2c3c(nn2CC(O)CO)-c2c(O)ccc(O)c2C(=O)c13.Cl (configuration not stated) | – | 6.7 | 281% | 400 mg/kg | – | – | 2.2 µM
21 | CCN(CC)CCn1nc2c3c(c(NCCNCCO)ccc31)C(=O)c1c(O)ccc(O)c1-2.Cl | – | >6.8 | 264% | 12.5 mg/kg | 6 mg/kg | – | 0.13 µM
22 | CCN(CC)CC(O)Cn1nc2c3c(c(NCCN)ccc31)C(=O)c1c(O)ccc(O)c1-2.Cl (configuration not stated) | Not Active | >6.7 | 262% | 6.25 mg/kg | – | – | –
23 | Cl.NCCNCCNc1ccc2c3c(nn2CCO)-c2c(O)ccc(O)c2C(=O)c13 | Not Active | 1.2 | 174% | 200 mg/kg | – | – | –
24 | Cl.O=C1c2ccccc2-c2nn(CCO)c3ccc(NCCN4CCNCC4)c1c23 | Not Active | -1.3 | 109% | 50 mg/kg | – | – | –
25 | Cl.NCCCCNc1ccc2c3c(nn2CCNCCO)-c2c(O)ccc(O)c2C(=O)c13 | Not Active | 3.4 | 173% | 100 mg/kg | – | – | –
26 | COCCn1nc2c3c(c(NCCN)ccc31)C(=O)c1c(O)ccc(O)c1-2.Cl | Not Active | -0.6 | 127% | 50 mg/kg | – | – | –
27 | CCN(CC)CCCCCCCNc1ccc2c3c(nn2CCO)-c2ccccc2C(=O)c13.Cl | Not Active | -1.6 | 98% | 100 mg/kg | – | – | –
28 | Cl.Cn1nc2c3c(c(NCCNCCO)ccc31)C(=O)c1ccccc1-2 | – | -0.2 | 136% | 100 mg/kg | – | – | 0.71 µM
29 | Cl.NCCCn1nc2c3c(c(NCCNCCO)ccc31)C(=O)c1c(O)ccc(O)c1-2 | – | >6.6 | – | 50 mg/kg | 6.25 mg/kg | 375% | 0.16 µM
30 | Cl.NCCNc1ccc2c3c(nn2CCO)-c2c(O)ccc(O)c2C(=O)c13 | – | 6.8 | 196% | 100 mg/kg | – | – | 0.48 µM
31 | CCN(CC)CCCCNc1ccc2c3c(nn2CCN(CC)CC)-c2ccccc2C(=O)c13.Cl | – | -1.4 | 107% | 25 mg/kg | – | – | 0.62 µM
32 | Cl.O=C1c2ccccc2-c2nn(CCO)c3ccc(NCCN4CCOCC4)c1c23 | Not Active | -1.5 | 100% | 25 mg/kg | – | – | –
33 | CCN(CC)CCn1nc2c3c(c(NCCN)ccc31)C(=O)c1c(O)ccc(O)c1-2.Cl | – | >7.1 | 280% | 12.5 mg/kg | 3.6 mg/kg | 176% | 0.046 µM
34 | Cl.NCCn1nc2c3c(c(NCCNCCO)ccc31)C(=O)c1c(O)ccc(O)c1-2 | – | > 6.7 | 270% | 12.5 mg/kg | 3 mg/kg | 306% | 0.58 µM
35 | CNCCNc1ccc2c3c(nn2CCNCCO)-c2c(O)ccc(O)c2C(=O)c13 [TELOXANTRONE] | – | >6.6 | – | 12.5 mg/kg | 1.5 mg/kg | 357% | 0.14 µM
